Screening results as filed in PubChem BioAssay.
HIF act = HIF pathway transcriptional activation; actives 0.32% (n = 300,000); activation, % at 7.5 µM (by protocol); U2OS HRE-luciferase reporter, luminescence; normalized: DMSO 0%, desferrioxamine 100%;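 active = mean activation of at least 10% of the iron chelator positive control signal, with at least half of replicates also reaching 10%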
NRP1-CendR mod = alters CendR peptide binding to human NRP-1. O14786. FAM-RPARPAR peptide binding to NRP-1, fluorescence polarization. inhibition, % at 25 µM. actives 0.85% (n = 360,000);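 active = inhibition or corrected inhibition above about 18%, plus a signal ratio from 0.5 to 1.5, limit read from the data, passing the limit was not always enough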
V-ATPase pHluor = alters yeast V-ATPase proton transport | S. cerevisiae, pHLuorin cytosolic pH fluorescence | response, % at 10 µM | actives 0.37% (n = 350,000); in the data active = response mostly above about 7.3%, no sharp cut-off; inactive = mostly below about 5.4%; note: actives read high
T cruzi inh = blocks replication of Trypanosoma cruzi; inhibition, % (test concentration not listed); T. cruzi beta-gal in NIH3T3, luminescence, 90 h; actives 1.4% (n = 300,000);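 active = mean inhibition across valid replicates above about 55%, limit read from the data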;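 note: signal also drops with host cell toxicity which is not excluded here; higher percent means less beta-gal luminescence so fewer parasites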
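Assay system: NIH/3T3 host cells with β-galactosidase reporter T. cruzi; input: 5,000 host fibroblasts per well; compound: single 50 nL compound addition per well in DMSO; timing: ≥90 h infection period, 3 h prior cell attachment; measured by: GalScreen β-gal luminescence, detergent lysis, 60 min; evaluation: percent inhibition of parasite-derived β-gal signal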
AI-2 QS modul = modulates the Vibrio harveyi AI-2 quorum sensing system. Vibrio harveyi JMH597 AI-2 luminescence/OD600 ratio, 9 h; hits give low values; strain lacks LuxN and CqsS sensors; 0 = neutral-control median. activity change, % at 7.5 µM. actives 0.4% (n = 300,000); in the data active = activity change below about -75%, passing the limit was not always enough;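 note: luminescence divided by OD600 gain over 9 h not by final OD600 alone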
CR mimetic SO = lowers age-related superoxide in aged yeast cells; S. cerevisiae aged cells, superoxide DHE fluorescence; hits give low values; superoxide response (% of plate mean), % at 10 µM; actives 0.18% (n = 330,000);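 active = superoxide response under a set limit, about three screen SD below normal, cut at about 65% in these data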;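 note: yeast aged for seven days with compound at 30 °C before DHE staining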
Large screens that a line does not name were inactive. Sampled rows, rich in hits. Any-hit rate of the full collection: about 3%.

CCc1nnc(NC(=O)c2cc(OC)c(OC)cc2[N+](=O)[O-])s1	none
Cc1ccc(NC(=O)CSc2nnc(-c3cnccn3)n2-c2ccccc2)cc1	V-ATPase pHluor 16.2
Cn1nc([N+](=O)[O-])c(C(C#N)c2ccccn2)c(Cl)c1=O (stereo unspecified)	T cruzi inh 64
Fc1ccc(COc2ccc(Br)cc2CNCc2ccncc2)cc1	T cruzi inh 70.9
COc1ccc2nc(NC(=O)c3ccccc3O)sc2c1	none
CN1CCN(C(=O)C(=O)c2cn(CC(=O)N3CCCCCC3)c3ccccc23)CC1	none (no result: HIF act, T cruzi inh, AI-2 QS modul, CR mimetic SO)
O=C(c1ccc2oc(CCCc3ccccc3)nc2c1)N1CCCCC1CO (stereo unspecified)	none
O=C(Nn1cnc2ccccc2c1=O)c1ccccc1Cl	none
Cn1c(=O)cc2c3c(c(N4CCCCC4)ccc31)C(=O)c1ccccc1-2	NRP1-CendR mod 58
O=C(CN1CCN(c2ccccn2)CC1)Nc1cccc(S(=O)(=O)N2CCOCC2)c1	none
Cc1cc(C)c2sc(NC(=O)c3ccc([N+](=O)[O-])o3)nc2c1	T cruzi inh 59, AI-2 QS modul -86
CCN1CCN(C(=O)C(=O)c2cn(CC(=O)N3CCCCCC3)c3ccccc23)CC1	none
O=C(COC(=O)/C=C/c1nc2ccccc2s1)Nc1cccc(Cl)c1Cl	none
COc1cccc(/C=N/NC(=O)c2ccc(-c3ccccc3)cc2)c1O	HIF act 47
CCC(Sc1nc(C)cc(=O)[nH]1)C(=O)Nc1sc2c(c1C#N)CCCC2 (stereo unspecified)	HIF act 22.5
CC1(C)Cc2c(c(N3CCOCC3)nc3sc4c(NCc5ccccc5)nnnc4c23)CS1	T cruzi inh 62
Cc1c(Cl)cccc1NC(=O)CN1CCC(C(O)(c2ccccc2)c2ccccc2)CC1	T cruzi inh 62
CC(=O)NC(=S)NNC(=O)C(c1ccccc1)c1ccccc1	AI-2 QS modul -87
Cc1ccc(C(=O)N2CCN(c3ccc(NC(=O)Cc4ccccc4)cc3)CC2)cc1	none
Cc1ccc(NC(=O)c2sc3ncnc(N4CCN(c5ccccn5)CC4)c3c2C)c(C)c1	none
O=C(Oc1cccc(/C=N/Nc2nc(N3CCOCC3)nc(N3CCOCC3)n2)c1)c1ccco1	none
COc1cccc(CN(Cc2ccco2)C(c2ccc(F)cc2)c2nnnn2C(C)(C)C)c1 (stereo unspecified)	none
COCCC(=O)N1CCCC(C(=O)c2ccc(Oc3ccccc3)cc2)C1 (stereo unspecified)	none
CCOc1ccc(CN2C(=O)c3ccccc3C2=O)cc1C(=O)N1CCC(C(N)=O)CC1	none
CCOC(=O)C1CCN(C(=O)C(C)Sc2ccc(Cl)cc2)CC1 (stereo unspecified)	none
Oc1ccccc1N1CCN(CC(O)COC2CCCc3ccccc32)CC1 (stereo unspecified)	none
N#Cc1ccc(NC(=O)Nc2ccc(Oc3ccc(NC(=O)Nc4ccc(C#N)cc4)cc3)cc2)cc1	T cruzi inh 60.6
CCC(C)(C)n1nnnc1C(c1ccc(C)cc1)N(Cc1ccco1)Cc1cccs1 (stereo unspecified)	T cruzi inh 55
O=c1c(Br)ccc(Br)cc1Br	V-ATPase pHluor 62 (no result: HIF act, T cruzi inh, AI-2 QS modul, CR mimetic SO)
O=C(COc1ccccc1)NCc1ccccc1	none
CC(=O)c1cccc(NC(=O)c2ccc([N+](=O)[O-])o2)c1	AI-2 QS modul inconclusive
O=C(CCc1nc2sc3c(c2c(=O)[nH]1)CCCC3)NCCOc1ccccc1	none
O=C(Cc1ccc([N+](=O)[O-])cc1)NCc1cccnc1	none
CC(C)(C)n1nnnc1C(c1ccccc1)N1CCN(C(=O)C2CCCO2)CC1 (stereo unspecified)	none (no result: HIF act, V-ATPase pHluor, T cruzi inh, AI-2 QS modul, CR mimetic SO)
C=CCc1c(C)nc2cc(-c3ccc(C)cc3)[nH]n2c1=O	none
Cc1ccc(C(=O)C[n+]2cccc3cc(C)ccc32)cc1	T cruzi inh 58
COc1ccc(C(=O)N/N=C/c2ccc(SC)cc2)cc1	none
O=C(/C=C/c1ccc(Cl)cc1)N1CCN(c2ccc(Cl)cc2[N+](=O)[O-])CC1	none
O=C1OCCN1C(=O)[C@H]1[C@H](c2ccc(Cl)cc2)C(c2ccc(F)cc2)=NN1c1ccc(Br)cc1	none (no result: HIF act, T cruzi inh, AI-2 QS modul)
Cc1ccc(Nc2nc(CSc3nnc(-c4ccncc4)n3C)cs2)cc1	HIF act 257.7
O=C(COC(=O)C1CCN(S(=O)(=O)c2ccc3c(c2)OCCO3)CC1)NC1CCCCC1	none
CC(C)OCC(O)CN1CCN(CC(O)COc2ccc3c(c2)OCO3)CC1 (stereo unspecified)	none
CCCCCc1ccc(OCCOCCn2c[n+](C)c3ccccc32)c(CCCCC)c1	none (no result: CR mimetic SO)
COc1cc(OC)cc(C(=O)Nc2ccccc2S(=O)(=O)N2CCCC2OC(C)=O)c1 (stereo unspecified)	NRP1-CendR mod 18
CCOc1cc(S(=O)(=O)N(CC)CC)ccc1Br	none
CC(C)C[C@H]1CNC(=S)N1CC1CCN(CCC23CC4CC(CC(C4)C2)C3)CC1	none (no result: HIF act, T cruzi inh, AI-2 QS modul, CR mimetic SO)
O=C(NNC(=O)c1ccccc1Br)c1cccc(Cl)c1	none
CCCc1cc(=O)[nH]c(SCC(=O)c2c[nH]c3ccccc23)n1	none
Cc1cc(C)cc(NC(=O)c2ccc([N+](=O)[O-])o2)c1	AI-2 QS modul -110 (no result: CR mimetic SO)
O=C(CSc1nc2ccc([N+](=O)[O-])cc2s1)NC1CCS(=O)(=O)C1 (stereo unspecified)	none
CC(=O)Nc1ccccc1NS(=O)(=O)c1ccccc1[N+](=O)[O-]	none
O=C(COC(=O)Cn1cnc2ccccc21)Nc1ccc(Br)cc1	NRP1-CendR mod 32 (no result: HIF act, T cruzi inh, AI-2 QS modul, CR mimetic SO)
CCCNS(=O)(=O)c1ccc(OCC(=O)N(C)Cc2ccccc2)cc1	CR mimetic SO 60
COc1cccc(/C=N/NC(=O)c2c(C)nc3ccc(Cl)cn23)c1O	HIF act 86
CCOC(=O)c1c(C)n(-c2ccc(C)cc2)c2ccc(OCC(O)CNCC3CCCO3)cc12 (stereo unspecified)	T cruzi inh 64
O=C(NCc1ccccc1)c1cc(C2CCCCN2C(=O)CCCc2ccccc2)on1 (stereo unspecified)	none (no result: HIF act, V-ATPase pHluor, T cruzi inh, AI-2 QS modul, CR mimetic SO)
COC(=O)C[C@@H]1C[C@H]2c3cc(NS(=O)(=O)c4ccccc4)ccc3O[C@H]2[C@@H](CO)O1	none (no result: HIF act, T cruzi inh, AI-2 QS modul, CR mimetic SO)
Cc1cccc(/C=N\NC(=O)c2ccc(Cl)cc2)c1O	HIF act 42, T cruzi inh 64
Clc1ccc(-c2csc(Nc3cccnc3)n2)cc1	T cruzi inh 58.5
COc1ccc(C2=Nn3c([n+](C)c4ccccc43)SC2)cc1	T cruzi inh 70
